Assay: 15N relaxation, tumbling correlation time
Format: physicochemical, murine
Settings: 15N relaxation (R2/R1), free protein, 600 MHz, 295 K
In short: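 Uniformly ¹⁵N-labelled domain expressed in E. coli BL21(DE3) on ¹⁵NH₄Cl minimal medium. Typical sample 0.3–0.4 mM in 20 mM sodium phosphate pH 6.3, 0.15 M NaCl, 2 mM DTT, 50 μM ZnCl₂. R1 sampled at 13 delays (50–2000 ms), R2 at 11 (12–244 ms), with heating compensation, random order and 2.5 s recovery. Duplicates fitted to two-parameter exponentials. τc from R2/R1, using non-overlapped residues with hetNOE > 0.65.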

B1: PHDVC5HCHNSD1: Murine NSD1 PHDvC5HCH (Glu2117–Asp2207), tandem domain, human residue numbering Glu2116–Asp2206 (protein, UniProt O88491 2117-2207, looked up, fragment)
chain: REYVPPTATSPPSPGTQPKEQSSEMATQGPKKSDQPPTDATQLLPLSKKALTGSCQRPLLPERPPERTDSSSHLLDRIRDLAGSGTKSQSL
Question: Which “correlation time (free)” value does the source give for B1 here?
Answer: 7.96±0.41 ns
